From ChEMBL document CHEMBL1124792, “Synthesis and structure-activity relationships of 5-substituted 6,8-difluoroquinolones, including sparfloxacin, a new quinolone antibacterial agent with improved potency” (1990)
In brackets after ≈: the same amount, converted by molar mass.

How the values were obtained:
Format in all cases: functional
[1] = system: Pseudomonas aeruginosa; assay: In vitro antibacterial activity against Pseudomonas aeruginosa IFO 3445
Procedure, shortened: (§1)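 Two-fold agar dilution MIC on Mueller-Hinton agar (pH 7.4), following the Japan Society of Chemotherapy MIC Committee method. Inoculum was about 10⁶ CFU, and growth was read after 20 h at 37 °C. MIC is reported in µg/mL.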

[2] = organism: Mus musculus; assay: Oral efficacy against Pseudomonas aeruginosa 12 on Systemic Infections in Mice
Procedure, shortened: (§2)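 Groups of at least 10 male Std-ddY mice (20 ± 2 g) were infected ip, with S. pyogenes A65 at 3×10^7 cells or P. aeruginosa 12 at 4×10^3 cells. Compounds were suspended in 0.2% sodium carboxymethylcellulose and given orally at 0 and 6 h postinfection. The result is reported as ED50 in mg/kg.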

[3] = system: Enterococcus faecalis; assay: In vitro antibacterial activity against Streptococcus faecalis 2473; procedure, shortened: as §1
[4] = system: Enterobacter cloacae; assay: In vitro antibacterial activity against Enterobacter cloacae 963
[5] = system: Staphylococcus epidermidis; assay: In vitro antibacterial activity against […] 8; procedure, shortened: as §1
[6] = system: Escherichia coli; assay: In vitro antibacterial activity against Escherichia coli P-5101; procedure, shortened: as §1
[7] = system: Pseudomonas aeruginosa; assay: In vitro antibacterial activity against Pseudomonas aeruginosa 12; procedure, shortened: as §1
[8] = system: Serratia marcescens; assay: In vitro antibacterial activity against Serratia marcescens S-9
Procedure, shortened: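 MIC (µg/mL) by 2-fold agar dilution on Mueller-Hinton agar (pH 7.4), following the Japan Society of Chemotherapy MIC Committee method. Inoculum of about 10⁶ CFU. Growth was read after 20 h at 37 °C.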

[9] = system: Klebsiella pneumoniae; assay: In vitro antibacterial activity against Klebsiella pneumoniae 13; procedure, shortened: as §1
[10] = system: Streptococcus pyogenes; assay: In vitro antibacterial activity against Streptococcus pyogenes A65; procedure, shortened: as §1
[11] = system: Moraxella bovis; assay: In vitro antibacterial activity against glucose nonfermenter Moraxella bovis P-7101; procedure, shortened: as §1
[12] = system: Staphylococcus aureus; assay: In vitro antibacterial activity against Staphylococcus aureus 50774; procedure, shortened: as §1
[13] = organism: Mus musculus; assay: Oral efficacy against Streptococcus pyogenes A65 on Systemic Infections in Mice; procedure, shortened: as §2
[14] = system: Serratia marcescens; assay: In vitro antibacterial activity against Serratia marcescence S-9; procedure, shortened: as §1
[15] = system: Staphylococcus aureus; assay: In vitro antibacterial activity against Staphylococcus aureus 209P JC-1; procedure, shortened: as §1
[16] = system: Escherichia coli; assay: In vitro antibacterial activity against Escherichia coli NIHJ JC-2; procedure, shortened: as §1

Row | SMILES | MIC [1] [mg/L] | ED50 [2] [mg/kg] | MIC [3] [mg/L] | MIC [4] [mg/L] | MIC [5] [mg/L] | MIC [6] [mg/L] | MIC [7] [mg/L] | MIC [8] [mg/L] | MIC [9] [mg/L] | MIC [10] [mg/L] | MIC [11] [mg/L] | MIC [12] [mg/L] | ED50 [13] [mg/kg] | MIC [14] [mg/L] | MIC [15] [mg/L] | MIC [16] [mg/L]
1 | O=C(O)c1cn(C2CC2)c2c(F)c(N3CCNCC3)c(F)cc2c1=O | 0.2 (≈ 0.573 µM) | 1.22 | 0.78 (≈ 2.23 µM) | 0.025 (≈ 0.0716 µM) | 0.025 (≈ 0.0716 µM) | 0.0031 (≈ 0.00887 µM) | 0.05 (≈ 0.143 µM) | 0.025 (≈ 0.0716 µM) | 0.0125 (≈ 0.0358 µM) | 0.2 (≈ 0.573 µM) | 0.39 (≈ 1.12 µM) | 0.05 (≈ 0.143 µM) | 20.5 | – | – | –
2 | CC1CN(c2c(F)c(N)c3c(=O)c(C(=O)O)cn(C4CC4)c3c2F)CCN1 (stereo not given) | 0.2 (≈ 0.529 µM) | 1.11 | 0.39 (≈ 1.03 µM) | 0.025 (≈ 0.0661 µM) | 0.025 (≈ 0.0661 µM) | 0.0063 (≈ 0.0166 µM) | 0.2 (≈ 0.529 µM) | – | 0.0125 (≈ 0.033 µM) | 0.39 (≈ 1.03 µM) | 0.39 (≈ 1.03 µM) | 0.025 (≈ 0.0661 µM) | 6.54 | 0.05 (≈ 0.132 µM) | 0.025 (≈ 0.0661 µM) | 0.006 (≈ 0.0159 µM)
3 | O=C(O)c1cn(C2CC2)c2c(F)c(N3CCNCC3)c(F)c(O)c2c1=O | – | – | – | – | – | – | 0.39 (≈ 1.07 µM) | – | – | – | – | – | – | – | 0.2 (≈ 0.547 µM) | 0.025 (≈ 0.0684 µM)
4 | Nc1c(F)c(N2CCNCC2)c(F)c2c1c(=O)c(C(=O)O)cn2C1CC1 | 0.39 (≈ 1.07 µM) | 1.56 | 0.39 (≈ 1.07 µM) | 0.0125 (≈ 0.0343 µM) | 0.05 (≈ 0.137 µM) | 0.0063 (≈ 0.0173 µM) | 0.1 (≈ 0.274 µM) | 0.05 (≈ 0.137 µM) | 0.025 (≈ 0.0686 µM) | 0.2 (≈ 0.549 µM) | 0.39 (≈ 1.07 µM) | 0.05 (≈ 0.137 µM) | 170 | – | 0.05 (≈ 0.137 µM) | 0.0063 (≈ 0.0173 µM)
5 | CN1CCN(c2c(F)c(F)c3c(=O)c(C(=O)O)cn(C4CC4)c3c2F)CC1 | – | – | – | – | – | – | 0.78 (≈ 2.05 µM) | – | – | – | – | – | – | – | 0.39 (≈ 1.02 µM) | 0.05 (≈ 0.131 µM)
6 | CSc1c(F)c(N2CCN(C)CC2)c(F)c2c1c(=O)c(C(=O)O)cn2C1CC1 | – | – | – | – | – | – | 12.5 (≈ 30.5 µM) | – | – | – | – | – | – | – | 3.13 (≈ 7.64 µM) | 0.2 (≈ 0.488 µM)
7 | C[C@@H]1CN(c2c(F)c(N)c3c(=O)c(C(=O)O)cn(C4CC4)c3c2F)[C@@H](C)CN1 | – | – | – | – | – | – | 3.13 (≈ 7.98 µM) | – | – | – | – | – | – | – | 0.78 (≈ 1.99 µM) | 0.39 (≈ 0.994 µM)
8 | CN(C)CCNc1c(F)c(N2CCN(C)CC2)c(F)c2c1c(=O)c(C(=O)O)cn2C1CC1 | – | – | – | – | – | – | 0.78 (≈ 1.74 µM) | – | – | – | – | – | – | – | 6.25 (≈ 13.9 µM) | 0.05 (≈ 0.111 µM)
9 | C[C@H]1CN(c2c(F)c(N)c3c(=O)c(C(=O)O)cn(C4CC4)c3c2F)CCN1 | 0.2 (≈ 0.529 µM) | 0.84 | 0.39 (≈ 1.03 µM) | 0.0125 (≈ 0.033 µM) | 0.025 (≈ 0.0661 µM) | 0.0063 (≈ 0.0166 µM) | 0.1 (≈ 0.264 µM) | 0.05 (≈ 0.132 µM) | 0.0125 (≈ 0.033 µM) | 0.2 (≈ 0.529 µM) | 0.2 (≈ 0.529 µM) | 0.025 (≈ 0.0661 µM) | 5.06 | – | 0.025 (≈ 0.0661 µM) | 0.0063 (≈ 0.0166 µM)
10 | C[C@@H]1CN(c2c(F)c(N)c3c(=O)c(C(=O)O)cn(C4CC4)c3c2F)CCN1 | – | – | – | – | – | – | 0.2 (≈ 0.529 µM) | – | – | – | – | – | – | – | 0.05 (≈ 0.132 µM) | 0.0125 (≈ 0.033 µM)
11 | O=C(O)c1cn(C2CC2)c2c(F)c(N3CCNCC3)c(F)c(Cl)c2c1=O | – | – | – | – | – | – | 0.39 (≈ 1.02 µM) | – | – | – | – | – | – | – | 0.1 (≈ 0.261 µM) | 0.0125 (≈ 0.0326 µM)
12 | CN1CCN(c2c(F)c(Cl)c3c(=O)c(C(=O)O)cn(C4CC4)c3c2F)CC1 | – | – | – | – | – | – | 0.78 (≈ 1.96 µM) | – | – | – | – | – | – | – | 0.2 (≈ 0.503 µM) | 0.025 (≈ 0.0628 µM)
13 | O=C(O)c1cn(C2CC2)c2c(F)c(N3CCNCC3)c(F)c(F)c2c1=O | 0.78 (≈ 2.12 µM) | 3.87 | 3.13 (≈ 8.52 µM) | 0.025 (≈ 0.0681 µM) | 0.2 (≈ 0.544 µM) | 0.0125 (≈ 0.034 µM) | 0.39 (≈ 1.06 µM) | 0.1 (≈ 0.272 µM) | 0.05 (≈ 0.136 µM) | 3.13 (≈ 8.52 µM) | 3.13 (≈ 8.52 µM) | 0.39 (≈ 1.06 µM) | 25 | – | 0.2 (≈ 0.544 µM) | 0.0125 (≈ 0.034 µM)
14 | C[C@@H]1CN(c2c(F)cc3c(=O)c(C(=O)O)cn(C4CC4)c3c2F)C[C@H](C)N1 | 0.39 (≈ 1.03 µM) | 1.41 | 1.56 (≈ 4.13 µM) | 0.05 (≈ 0.132 µM) | – | 0.0063 (≈ 0.0167 µM) | 0.39 (≈ 1.03 µM) | 0.2 (≈ 0.53 µM) | 0.05 (≈ 0.132 µM) | 0.39 (≈ 1.03 µM) | 0.78 (≈ 2.07 µM) | – | 8.64 | – | 0.39 (≈ 1.03 µM) | 0.1 (≈ 0.265 µM)
15 | CC1(C)CN(c2c(F)c(N)c3c(=O)c(C(=O)O)cn(C4CC4)c3c2F)CCN1 | – | – | – | – | – | – | 0.78 (≈ 1.99 µM) | – | – | – | – | – | – | – | 0.05 (≈ 0.127 µM) | 0.025 (≈ 0.0637 µM)
16 | CN1CCN(c2c(F)c(OCc3ccccc3)c3c(=O)c(C(=O)O)cn(C4CC4)c3c2F)CC1 | – | – | – | – | – | – | 6.25 (≈ 13.3 µM) | – | – | – | – | – | – | – | 6.25 (≈ 13.3 µM) | 1.56 (≈ 3.32 µM)
17 | CN1CCN(c2c(F)c(N(C)C)c3c(=O)c(C(=O)O)cn(C4CC4)c3c2F)CC1 | – | – | – | – | – | – | 50 (≈ 123 µM) | – | – | – | – | – | – | – | 25 (≈ 61.5 µM) | 3.13 (≈ 7.7 µM)
18 | CN1CCN(c2c(F)c(S)c3c(=O)c(C(=O)O)cn(C4CC4)c3c2F)CC1 | – | – | – | – | – | – | 12.5 (≈ 31.6 µM) | – | – | – | – | – | – | – | 3.13 (≈ 7.92 µM) | 0.39 (≈ 0.986 µM)
19 | CN1CCN(c2c(F)c(NCc3ccccc3)c3c(=O)c(C(=O)O)cn(C4CC4)c3c2F)CC1 | – | – | – | – | – | – | 3.13 (≈ 6.68 µM) | – | – | – | – | – | – | – | 0.78 (≈ 1.66 µM) | 0.78 (≈ 1.66 µM)
